Published values gathered from unrelated publications.
Target: Serine/threonine-protein kinase Chk1 (CHEK1, Homo sapiens, UniProt O14757)
One construct used (O14757 1-476): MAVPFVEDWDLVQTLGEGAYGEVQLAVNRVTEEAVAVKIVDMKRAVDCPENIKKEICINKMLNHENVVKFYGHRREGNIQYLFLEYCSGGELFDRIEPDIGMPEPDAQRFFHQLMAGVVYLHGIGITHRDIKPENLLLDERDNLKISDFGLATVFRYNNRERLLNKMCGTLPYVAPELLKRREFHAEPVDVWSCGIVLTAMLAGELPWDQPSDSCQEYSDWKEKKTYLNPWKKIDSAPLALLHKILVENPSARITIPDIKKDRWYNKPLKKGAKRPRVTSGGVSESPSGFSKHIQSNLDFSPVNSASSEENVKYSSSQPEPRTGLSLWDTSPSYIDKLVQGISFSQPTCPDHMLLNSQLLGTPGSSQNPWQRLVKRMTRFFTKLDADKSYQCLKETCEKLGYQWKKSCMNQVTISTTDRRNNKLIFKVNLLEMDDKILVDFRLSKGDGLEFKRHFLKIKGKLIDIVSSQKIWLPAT

SMILES | assay | system | conditions | measurement | value
Nc1nc(NC2CCCCC2)sc1C(=O)c1ccccc1 | enzyme activity, inhibitor | – | 10 µM | remaining activity | 96%
Cc1ccc(NC(=O)c2ccc(C)c(C(F)(F)F)c2)cc1C#Cc1nn(C2CCC(O)CC2)c2ncnc(N)c12 (stereo not drawn) | cell-free assay | – | 10 µM | remaining signal | 114%
C[S+]([O-])c1ccc(-c2nc(-c3ccncc3)c(-c3ccc(F)cc3)[nH]2)cc1 (stereo not drawn) | cell-free assay | – | 0.5 µM | remaining signal | 97.3%
O=C(NS(=O)(=O)c1ccc(NCC2CCOCC2)c([N+](=O)[O-])c1)c1ccc(N2CCN(Cc3ccc(C(F)(F)F)cc3-c3ccc(Cl)cc3)CC2)cc1Oc1cnc2[nH]ccc2c1 | cell-free assay, competition with immobilised ligand | – | 1 µM | remaining binding | 100%
C#Cc1cccc(Nc2ncnc3cc(OCCOC)c(OCCOC)cc23)c1 | cell-free assay | – | 0.5 µM | remaining signal | 95.1%
Nc1nc(Nc2ccccc2)sc1C(=O)c1c(F)cccc1F | enzyme activity, inhibitor | – | 10 µM | remaining activity | 86%
Clc1ccc(Nc2nnc(Cc3ccncc3)c3ccccc23)cc1 | cell-free assay | – | 0.5 µM | remaining signal | 96.5%
Nc1cnc(N2CCc3cc(S(=O)(=O)Nc4c(F)cc(Cl)cc4F)cc(N4CCCC4=O)c32)nc1 | cell-free assay, competition with immobilised ligand | – | 1 µM | remaining binding | 95%
O=C1NC(=O)c2cc(Nc3ccc(F)cc3)c(Nc3ccc(F)cc3)cc21 | cell-free assay | – | 0.5 µM | remaining signal | 104%
Oc1cccc(-c2nc(N3CCOCC3)c3oc4ncccc4c3n2)c1 | enzyme activity, inhibitor | – | 10 µM | remaining activity | 115%
COc1cc(/C=C/C(=O)CC(=O)/C=C/c2ccc(O)c(OC)c2)ccc1O | enzyme activity, inhibitor | – | 1 µM | activity vs control | 57%
Nc1ncnc2occ(-c3ccc(NC(=O)Nc4cc(C(F)(F)F)ccc4F)cc3)c12 | cell-free assay, inhibitor | – | 20 µM | remaining signal | 100%
Cc1nccc(COC(=O)N2C[C@@H]3[C@@H](CNC(=O)c4ccc5[nH]nnc5c4)[C@@H]3C2)n1 | cell-free assay, competition with immobilised ligand | – | 1 µM | remaining binding | 100%
COc1cc(Nc2cnc(C#N)c(O[C@H](C)CN(C)C)n2)ncc1-c1cnn(C)c1 | enzyme activity, inhibitor, radiometric | – | 1 µM | remaining activity | 17%
C[C@@H](c1cccc(C#N)c1)n1cc(Cl)cc(C(N)=O)c1=N | cell-free assay, competition with immobilised ligand | – | 1 µM | remaining binding | 100%
O=C(Nc1cnn(-c2csc(C(=O)NC3COC3)c2)c1)Nc1c(F)cccc1Cl | enzyme activity, inhibitor | – | 5 µM | remaining activity | 141%
CCS(=O)(=O)c1cc2cc(C[C@](O)(CC(C)(C)c3ccc(F)cc3C(N)=O)C(F)(F)F)[nH]c2cn1 | cell-free assay, competition with immobilised ligand | – | 1 µM | remaining binding | 97%
Cc1ccc(C(=O)NCc2ccsc2)cc1C#Cc1cn(C(C)C)c2ncnc(N)c12 | enzyme activity, inhibitor | – | 1 µM | activity vs control | 87%
N#CC1(c2ccccn2)CCN(Cc2cc(C(=O)N3CCCC3)c(=O)n3ccccc23)CC1 | cell-free assay, competition with immobilised ligand | – | 1 µM | remaining binding | 90%
CCN1CCN(Cc2ccc(NC(=O)c3ccc(C)c(/C=C/c4cnc5[nH]ccc5c4OC)c3)cc2C(F)(F)F)CC1 | target engagement in cells, inhibitor, chemoproteomics | A-375 | 5 µM | inhibition | -51.1%
CC(C)(C)c1nc2c(s1)c1nc(N)ncc1c1ccc(NS(=O)(=O)c3c(F)cccc3F)c(F)c12 | enzyme activity, inhibitor, radiometric | – | 1 µM | remaining activity | 94%
Cc1sc(C(=O)NC2COC2)cc1-n1cc(NC(=O)Nc2c(F)cccc2Cl)cn1 | enzyme activity, inhibitor | – | 10 µM | remaining activity | 118%
COc1cc2c(Nc3ccc(Br)cc3F)ncnc2cc1OCC1CCN(C)CC1 | cell-free assay | – | 0.5 µM | remaining signal | 94.4%
COCCOc1nc(-c2ccc(Cl)nc2)nc2c1CN(C(=O)c1ncn3ccccc13)CC2 | cell-free assay, competition with immobilised ligand | – | 0.1 µM | remaining binding | 100%
